High-throughput results deposited in PubChem BioAssay by Johns Hopkins Ion Channel Center.
This is a sample that favours compounds with a hit; in the whole collection about 2.9% have one here.
TRPC6 act = activates the mouse TRPC6 cation channel | Q61143 | HEK293-TRPC6 membrane potential dye fluorescence; active compounds read high | B-score at 10 µM | hit rate 0.13% among 310,000 | AID 2550;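 active = B-score of the integrated fluorescence ratio above library mean plus 3 SD, and starting fluorescence ratio within library mean plus 5 SD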;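 note: higher score means more depolarization so channel activation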
TRPC6 inh = blocks the mouse TRPC6 cation channel | hit rate 1.1% among 310,000 | B-score at 10 µM | Q61143 | HEK293-TRPC6, membrane potential dye, ACh-evoked depolarization; active compounds read low;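 active = B-score under library mean minus 3 SD, initial fluorescence not abnormally high, positive integrated signal ratio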;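 note: B-score derived from integrated fluorescence ratio over the kinetic read; more negative B-score means stronger inhibition of depolarization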
Kir21 inh = inhibitors of mouse Kir2.1 inward-rectifier potassium channel; HEK293-Kir2.1, FluxOR thallium flux fluorescence; active compounds read low; B-score at 10 µM; AID 1672; hit rate 0.85% among 310,000; P35561;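 active = fluorescence ratio B-score at or below minus 3 SD of library scores, with starting-brightness B-score within 2 SD, cut at about -4.2 in these data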;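 note: channel flux triggered by added potassium and thallium sulfate stimulus; B-score of peak minus minimum fluorescence over baseline after thallium stimulus; more negative B-score means stronger Kir2.1 block with less thallium influx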
TRPC4 block = TRPC4 (mouse) channel inhibition. Q9QUQ5. hit rate 0.39% among 300,000. HEK293 TRPC4beta/mu-opioid, DAMGO-evoked Fluo4 calcium flux; active compounds read low. B-score at 10 µM;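 active = B-score over 3 SD under the library average, no early fluorescence shift, positive overall ratio signal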
Target sequence (Q9QUQ5 whole entry, looked up): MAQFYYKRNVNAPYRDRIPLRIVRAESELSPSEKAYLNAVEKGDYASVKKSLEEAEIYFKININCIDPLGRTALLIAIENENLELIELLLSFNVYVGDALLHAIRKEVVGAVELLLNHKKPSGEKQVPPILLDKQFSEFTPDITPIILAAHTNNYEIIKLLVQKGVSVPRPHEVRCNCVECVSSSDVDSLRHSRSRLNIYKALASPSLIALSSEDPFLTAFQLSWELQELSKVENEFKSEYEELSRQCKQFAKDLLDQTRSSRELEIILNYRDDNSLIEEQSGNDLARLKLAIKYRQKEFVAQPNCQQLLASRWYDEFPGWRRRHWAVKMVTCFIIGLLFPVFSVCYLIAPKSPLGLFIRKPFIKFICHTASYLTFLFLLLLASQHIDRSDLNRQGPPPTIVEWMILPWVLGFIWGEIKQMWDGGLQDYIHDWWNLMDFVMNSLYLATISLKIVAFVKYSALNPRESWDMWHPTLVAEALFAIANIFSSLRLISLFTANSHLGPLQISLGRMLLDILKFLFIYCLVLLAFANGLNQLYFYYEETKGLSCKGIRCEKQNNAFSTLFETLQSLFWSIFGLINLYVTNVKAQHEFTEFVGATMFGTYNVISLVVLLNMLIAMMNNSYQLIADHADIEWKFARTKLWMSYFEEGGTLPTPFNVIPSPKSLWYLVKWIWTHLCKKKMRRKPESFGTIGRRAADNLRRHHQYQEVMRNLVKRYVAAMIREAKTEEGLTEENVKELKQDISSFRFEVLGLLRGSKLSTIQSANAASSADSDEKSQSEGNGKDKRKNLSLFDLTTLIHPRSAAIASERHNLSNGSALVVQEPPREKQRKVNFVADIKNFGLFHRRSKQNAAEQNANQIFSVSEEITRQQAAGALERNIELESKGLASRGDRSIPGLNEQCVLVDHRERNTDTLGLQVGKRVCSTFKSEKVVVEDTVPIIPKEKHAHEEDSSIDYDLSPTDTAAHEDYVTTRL
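Assay system: TRPC4beta/mu-opioid receptor HEK293 cell line; compound dosing: single concentration per test compound; detection: Fluo4 Ca2+ flux fluorescence; evaluation: per-well B score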
TRPC4 PAM = TRPC4 (mouse) allosteric potentiation. hit rate 0.42% among 310,000. B-score at 10 µM. HEK293 TRPC4beta/mu-opioid, DAMGO EC20, Fluo-4 Ca2+ flux; active compounds read high. AID 2227. Q9QUQ5;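 active = B-score of calcium response area above 5 SD of library B-scores, with initial fluorescence ratio within 5 SD of library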;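 note: B-score of integrated fluorescence ratio over time as area under calcium response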
TRPC4 agonist = activators of mouse TRPC4 channel; hit rate 0.49% among 310,000; AID 2237; B-score at 10 µM; HEK293 TRPC4beta/mu-opioid, Fluo4 calcium fluorescence; active compounds read high; Q9QUQ5;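 active = B-score above 5 SD of library B-scores, and initial fluorescence ratio not above library mean plus 5 SD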;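 note: positive B-score marks a calcium rise read as TRPC4 activation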
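system = HEK293 cells stably co-expressing mouse TRPC4beta and mu-opioid receptor | schedule = Fluo4 dye loading 45 min at room temperature, 110 s recording | measure = B-scored integrated calcium fluorescence ratio | signal = Fluo4 calcium-sensitive dye fluorescence, kinetic, 1 Hz baseline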
TRPC4 sel inh 2 = second selectivity test of TRPC6 inhibitors: effect on mouse TRPC4. shares compounds with TRPC6 inh. hit rate 42% among 920. inhibition, % at 10 µM. HEK293 TRPC4/MOR, membrane potential dye fluorescence; channel activated by saturating DAMGO dose;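 active = compounds whose fluorescence signal differed from control wells by over 3 SD, either direction, in both duplicate plates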
TRPC4 spec = mouse TRPC4 off-target activity of TRPC6 inhibitors; activity change, negative = inhibition, % at 10 µM; hit rate 61% among 920; HEK293 TRPC4/mu-opioid, membrane potential fluorescence; shares compounds with TRPC6 inh;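 active = rise or fall in signal beyond 3 SD of buffer-only wells in both replicate plates, either sign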;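 note: integrated kinetic ratio of fluorescence range over baseline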
HEK293 MPD ctr 2-1 = parental HEK293 nonspecific activity of TRPC6 inhibitors, second screen | hit rate 31% among 920 | shares compounds with TRPC6 inh | parental HEK293 membrane potential dye fluorescence; maximal acetylcholine challenge after compound addition | signal change vs control, % at 10 µM;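 active = membrane potential signal moving either way by over 3 SD of the maximum-effect control, in both duplicate plates, meaning non-specific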
HEK293 MPD ctr-1 = checks TRPC6 inhibitor effects in parental HEK293 cells | AID 2780 | membrane potential signal change, % at 10 µM | shares compounds with TRPC6 inh | parental HEK293 membrane potential dye fluorescence | hit rate 60% among 920;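 active = membrane potential signal shifting up or down by more than 3 SD of buffer-only wells, on both duplicate plates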
HEK293 MPD ctr-2 = checks TRPC6 modulator effects in parental HEK293 cells; shares compounds with TRPC6 inh; membrane potential signal change, % at 10 µM; hit rate 51% among 2,400; membrane potential dye fluorescence;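 active = membrane potential signal moves up or down beyond 5 SD from buffer-only wells, on both duplicate plates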
HEK293 MPD ctr 2-2 = second counter-screen for TRPC6 modulators: effect in parental HEK293 cells. shares compounds with TRPC6 inh. membrane potential dye fluorescence; after compound, maximal acetylcholine stimulation. inhibition, % at 10 µM. hit rate 14% among 2,400. AID 488926;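 active = membrane potential signal drops by more than 5 SD from the mean control signal, in both duplicate plates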;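 note: plate controls were acetylcholine ECmax control wells for no effect and buffer only wells for full effect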
TRPC4/MOR mod = tests whether TRPC6 modulators also affect mouse TRPC4; AID 488927; shares compounds with TRPC6 inh; HEK293 TRPC4/mu-opioid, membrane potential fluorescence; hit rate 69% among 2,400; percent change from control (negative = decrease, positive = increase), % at 10 µM;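 active = membrane potential signal moved up or down beyond 5 SD of buffer control wells, in both duplicate plates, actives on both sides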;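 note: plate controls were assay buffer wells for no effect and DAMGO maximal-effect wells for full effect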
TRPC4/MOR inh 2 = mouse TRPC4 off-target activity of TRPC6 modulators, second screen; hit rate 55% among 2,400; HEK293 TRPC4/mu-opioid, membrane potential dye fluorescence; stimulated with maximal-effect DAMGO; shares compounds with TRPC6 inh; inhibition, % at 10 µM;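 active = drop in membrane potential signal beyond 5 SD of the control wells in both duplicate plates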;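 note: TRPC4 counter screen for TRPC6 hits run under conditions tuned for TRPC6 not TRPC4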
TRPC6 block conf = mouse TRPC6 inhibitor confirmation | shares compounds with TRPC6 inh | HEK293-TRPC6, membrane potential dye, ACh-evoked depolarization | inhibition, % at 10 µM | hit rate 43% among 3,300;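 active = fluorescence ratio falls more than 5 SD below the full-stimulation control mean, in both duplicate runs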;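 note: integrated fluorescence ratio of peak minus minimum over baseline after agonist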
TRPC6 act conf = mouse TRPC6 activator confirmation. shares compounds with TRPC6 inh. HEK293-TRPC6 membrane potential dye fluorescence, FDSS. activation, % at 10 µM. hit rate 11% among 2,800. AID 488961;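 active = ratio signal rise beyond 5 SD above unstimulated control wells' mean, seen in both duplicate runs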;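 note: plate controls were buffer EC0 wells for no effect and acetylcholine ECmax response for full effect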
Numbers without * were called inactive; i = inactive; x = no result shown.

SMILES | TRPC6 act | TRPC6 inh | Kir21 inh | TRPC4 block | TRPC4 PAM | TRPC4 agonist | HEK293 MPD ctr-2 | HEK293 MPD ctr 2-2 | TRPC4/MOR mod | TRPC4/MOR inh 2 | TRPC6 block conf | TRPC6 act conf | others
Cc1ccc2c(c1)NC(=O)C(CC(=O)Nc1ccc(CN3CCC(C)CC3)cc1)O2 (centres undefined) | i | -8.5* | -1.9 | i | i | i | x | x | x | x | 79%* | i | TRPC4 sel inh 2=i;TRPC4 spec=i;HEK293 MPD ctr 2-1=-4.5%*;HEK293 MPD ctr-1=i
COC(=O)c1ccc2nc(C)cc(Nc3ccccc3C)c2c1 | i | -5.9* | -0.65 | i | i | i | -149%* | i | -25%* | 43%* | 58%* | i
O=[N+]([O-])c1ccccc1S(=O)(=O)N1CCCC(C(F)(F)F)C1 (centres undefined) | i | -5.1* | 1.9 | i | i | i | i | i | i | i | i | i
Cc1ccccc1OCCCCCCN1CCNCC1 | i | -8.2* | 0.17 | i | 10* | i | x | x | x | x | i | i | TRPC4 sel inh 2=54%*;TRPC4 spec=1.8%*;HEK293 MPD ctr 2-1=i;HEK293 MPD ctr-1=4.1%*
COC(=O)C1(C)NC(c2ccc(OC)cc2)C2C(=O)N(c3ccccc3)C(=O)C21 (centres undefined) | i | -7.8* | 0.01 | i | i | i | x | x | x | x | i | i | TRPC4 sel inh 2=i;TRPC4 spec=i;HEK293 MPD ctr 2-1=i;HEK293 MPD ctr-1=i
CC(C)(C)NC(=O)Cn1nnc(-c2ccccc2NC(=O)c2cnccn2)n1 | 13* | -7.1* | -0.7 | i | i | i | i | i | 20%* | i | i | 72%*
CCc1cccc(OCC(=O)Nc2ccccc2N2CCCC2)c1 | i | -6.1* | -0.31 | i | i | i | i | i | i | 33%* | i | i
CCn1cc(CCCC(=O)NCc2ccccc2OC)c2ccccc21 | i | i | -1.7 | i | i | i | x | x | x | x | x | x
O=C(CCCOc1ccc(Cl)cc1Cl)N1CCN(c2ccccn2)CC1 | i | -9.3* | -2.4 | i | i | i | x | x | x | x | i | x | TRPC4 sel inh 2=i;TRPC4 spec=0.1%*;HEK293 MPD ctr 2-1=i;HEK293 MPD ctr-1=1.5%*
CCCCC(=O)N1CCN(c2nc3ccc(OCC)cc3s2)CC1 | i | i | -1.6 | i | i | i | x | x | x | x | x | x
CCN(CC)S(=O)(=O)c1ccc2c(c1)c(=O)c(C(=O)NCCN(C)CCc1ccccc1)cn2C | i | -5.4* | 0.91 | i | i | i | -64%* | i | -17%* | 63%* | i | i
CCN1CCC(NC(=O)Nc2ccc(F)cc2)CC1 | i | i | 1.7 | i | i | i | x | x | x | x | x | x
COC(=O)c1ccc(Oc2nc(C)cc(Oc3ccccc3)n2)cc1 | i | -7.8* | 0.54 | i | i | i | x | x | x | x | i | i | TRPC4 sel inh 2=i;TRPC4 spec=1.0%*;HEK293 MPD ctr 2-1=i;HEK293 MPD ctr-1=1.6%*
COc1cccc(-c2nc(C(=O)NCCCN3CCOCC3)cc3c2[nH]c2ccccc23)c1 | i | -7.3* | -0.28 | i | i | i | x | x | x | x | i | i | TRPC4 sel inh 2=i;TRPC4 spec=-10%*;HEK293 MPD ctr 2-1=i;HEK293 MPD ctr-1=-158%*
CN(CCc1ccccn1)C(=O)Nc1ccc(C(C)(C)C)cc1 | i | i | 0.45 | i | i | i | x | x | x | x | x | x
CCCn1c(SCC(=O)C(C)(C)C)nc2ccccc21 | i | i | -3.7 | i | i | i | x | x | x | x | x | x
OC(CNCc1cccc(Cl)c1)c1ccccc1 (centres undefined) | i | i | -0.42 | i | i | i | x | x | x | x | x | x
CC(=O)/C(=N/Nc1ccc([N+](=O)[O-])cc1)N1CCCc2ccccc21 | i | i | -0.78 | i | i | i | x | x | x | x | x | x
CCN(CC)CCCN(C(=O)c1ccc(F)cc1)c1nc(-c2ccc(OC)cc2)cs1 | i | -6.7* | -1.2 | i | i | i | x | x | x | x | 73%* | i | TRPC4 sel inh 2=33%*;TRPC4 spec=i;HEK293 MPD ctr 2-1=i;HEK293 MPD ctr-1=i
COc1ccc(-c2csc(N(CCCN(C)C)C(=O)c3ccccc3C)n2)cc1 | i | -8.9* | -0.19 | i | i | i | x | x | x | x | 62%* | i | TRPC4 sel inh 2=43%*;TRPC4 spec=i;HEK293 MPD ctr 2-1=i;HEK293 MPD ctr-1=i
CCCCOc1ccc(S(=O)(=O)NNC(=O)c2cc3ccccc3o2)cc1 | i | -5.2* | -0.25 | i | i | i | i | i | i | i | i | i
Cc1nn(C(=O)c2ccco2)c(C)c1Sc1ccccc1 | i | i | -0.35 | i | i | i | x | x | x | x | x | x
Cc1nc(-c2ccccc2)sc1C(=O)CSc1ccc(Cl)cc1 | i | i | 1.5 | i | i | i | x | x | x | x | x | x
COc1ccc(-c2cn3c(C)c(C(=O)Nc4cccc(C)n4)sc3n2)cc1 | i | i | 2.4 | i | i | i | x | x | x | x | x | x
CC(=O)Nc1cccc(NC(=S)Nc2cccc(Cl)c2Cl)c1 | i | i | 0.23 | i | i | i | x | x | x | x | x | x
Cc1ccc(C)c(NC(=O)C(NCC(C)(C)N2CCOCC2)c2ccccc2)c1 (centres undefined) | i | -6.7* | -2.2 | i | i | i | x | x | x | x | i | x | TRPC4 sel inh 2=i;TRPC4 spec=5.2%*;HEK293 MPD ctr 2-1=i;HEK293 MPD ctr-1=7.3%*
CN1CCN(CC(=O)Nc2cc(N(C)C)nc3ccccc23)CC1 | i | -6.8* | -1.4 | i | i | i | -154%* | i | -26%* | 44%* | i | i
